From ChEMBL document CHEMBL4346661, “Design, synthesis and evaluation of novel diaryl-1,5-diazoles derivatives bearing morpholine as potent dual COX-2/5-LOX inhibitors and antitumor agents” (Eur J Med Chem, 2019)

Experiments:
HeLa = assay: Antiproliferative activity against human HeLa cells incubated for 48 hrs by MTT assay; type: functional, cell-based
In short: (§1)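 MTT assay on F10 (murine melanoma), HeLa, A549, MCF-7 and 293T (human renal epithelium) cells. IC50 given as mean ± SD of three independent experiments.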

[1] = target: T1, Prostaglandin G/H synthase 2 (Homo sapiens, UniProt P35354); assay: Inhibition of COX2 (unknown origin) using arachidonic acid as substrate incubated for 10 mins by Ellman's reagent based COX-1/COX-2 ELISA assay
T1 sequence (P35354 whole entry): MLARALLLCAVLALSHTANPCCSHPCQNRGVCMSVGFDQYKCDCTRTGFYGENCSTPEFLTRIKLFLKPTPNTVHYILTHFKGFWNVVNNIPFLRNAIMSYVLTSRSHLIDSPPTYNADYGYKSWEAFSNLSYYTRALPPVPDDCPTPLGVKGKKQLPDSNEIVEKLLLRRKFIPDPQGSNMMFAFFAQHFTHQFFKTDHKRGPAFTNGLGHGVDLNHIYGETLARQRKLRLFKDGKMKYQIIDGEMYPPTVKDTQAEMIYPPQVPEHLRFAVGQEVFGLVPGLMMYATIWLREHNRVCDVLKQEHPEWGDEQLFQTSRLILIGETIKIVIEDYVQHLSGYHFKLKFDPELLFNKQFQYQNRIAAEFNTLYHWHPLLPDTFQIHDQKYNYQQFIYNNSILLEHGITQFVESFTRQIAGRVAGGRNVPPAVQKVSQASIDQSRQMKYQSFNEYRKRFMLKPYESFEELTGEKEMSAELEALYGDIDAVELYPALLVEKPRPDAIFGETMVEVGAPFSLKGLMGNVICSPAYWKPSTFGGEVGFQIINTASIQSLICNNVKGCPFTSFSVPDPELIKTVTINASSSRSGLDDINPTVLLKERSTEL

HEK-293T = assay: Antiproliferative activity against human 293T cells incubated for 48 hrs by MTT assay; type: cell-based; in short: as §1
MCF7 = assay: Antiproliferative activity against human MCF7 cells incubated for 48 hrs by MTT assay; type: functional, cell-based; settings: MCF7, 48 h; in short: as §1
B16-F10 = assay: Antiproliferative activity against mouse B16F10 cells incubated for 48 hrs by MTT assay; type: functional, cell-based; settings: B16-F10, 48 h; in short: as §1
A549 = assay: Antiproliferative activity against human A549 cells incubated for 48 hrs by MTT assay; type: functional, cell-based; settings: A549, 48 h; in short: as §1
[2] = Inhibition of 5-LOX assessed as calcium ionophore A23187-stimulated LTB4 production preincubated for 30 mins followed by calcium ionophore A23187 addition and measured after 30 mins by ELISA

IC50 (HeLa) [µM]	IC50 [1] [µM]	IC50 (MCF7) [µM]	IC50 (B16-F10) [µM]	IC50 (A549) [µM]	IC50 [2] [µM]	SMILES	IC50 (HEK-293T) [µM]
> 100	2.25	26	29.2	> 100	0.96	COc1cccc(-c2cc(C(=O)N3CCOCC3)nn2-c2ccc(S(N)(=O)=O)cc2)c1	134
13.6	0.89	18.1	15.5	19.9	1.57	Cc1ccc(-c2cc(C(=O)N3CCSCC3)nn2-c2ccc(S(N)(=O)=O)cc2)cc1	106
26.7	1.05	19.8	13.7	18.2	0.87	COc1ccc(-c2cc(C(=O)OCCCN3CCOCC3)nn2-c2ccc(S(N)(=O)=O)cc2)cc1	169
20.4	0.87	15	19.5	17.6	0.91	COc1ccc(-c2cc(C(=O)NCCN3CCOCC3)nn2-c2ccc(S(N)(=O)=O)cc2)cc1	144
21.4	5.47	22.1	26.8	> 100	0.85	NS(=O)(=O)c1ccc(-n2nc(C(=O)OCCCN3CCOCC3)cc2-c2ccc(Cl)cc2)cc1	189
26.5		24.8	23.8	22.5		NS(=O)(=O)c1ccc(-n2nc(C(=O)O)cc2-c2ccc(C(F)(F)F)cc2)cc1	190
21.8	0.64	39.2	30.8	> 100	0.96	NS(=O)(=O)c1ccc(-n2nc(C(=O)NCCN3CCOCC3)cc2-c2ccccc2)cc1	151
21.6	0.97	16.5	32.3	> 100	0.97	CCOc1ccc(-c2cc(C(=O)N3CCSCC3)nn2-c2ccc(S(N)(=O)=O)cc2)cc1	169
20.8	0.85	25.8	24.2	16.5	0.86	CCOc1ccc(-c2cc(C(=O)NCCN3CCOCC3)nn2-c2ccc(S(N)(=O)=O)cc2)cc1	155
> 100	0.67	18.9	> 100	30.8	3.41	NS(=O)(=O)c1ccc(-n2nc(C(=O)N3CCSCC3)cc2-c2ccccc2)cc1	164
20	0.31	23	> 100	19.5	0.89	NS(=O)(=O)c1ccc(-n2nc(C(=O)NCCN3CCOCC3)cc2-c2ccc(Cl)cc2)cc1	112
27.7	0.39	20	21.8	25.2	2.59	NS(=O)(=O)c1ccc(-n2nc(C(=O)N3CCOCC3)cc2-c2ccc(C(F)(F)F)cc2)cc1	199
20.3	1.95	17.9	13	16	1.19	COc1cccc(-c2cc(C(=O)N3CCSCC3)nn2-c2ccc(S(N)(=O)=O)cc2)c1	177
22.4	0.56	17.2	22.7	17.7	0.82	NS(=O)(=O)c1ccc(-n2nc(C(=O)OCCCN3CCOCC3)cc2-c2ccccc2)cc1	95.5
27.2	2.99	15	18.6	41.7	0.95	CCOc1ccc(-c2cc(C(=O)N3CCOCC3)nn2-c2ccc(S(N)(=O)=O)cc2)cc1	116
> 100	0.21	19.3	18.1	> 100	0.84	NS(=O)(=O)c1ccc(-n2nc(C(=O)OCCN3CCOCC3)cc2-c2ccc(F)cc2)cc1	146
> 100	0.23	39.8	> 100	> 100	2.31	NS(=O)(=O)c1ccc(-n2nc(C(=O)N3CCSCC3)cc2-c2ccc(Cl)cc2)cc1	232

IC50 (HeLa) [µM]	IC50 [1] [µM]	IC50 (MCF7) [µM]	IC50 (B16-F10) [µM]	IC50 (A549) [µM]	IC50 [2] [µM]	SMILES	IC50 (HEK-293T) [µM]
19.2	0.91	15	12.9	17.8	0.84	CCOc1ccc(-c2cc(C(=O)NCCCN3CCOCC3)nn2-c2ccc(S(N)(=O)=O)cc2)cc1	138
29.2	0.21	18.2	26.4	18.2	1.27	NS(=O)(=O)c1ccc(-n2nc(C(=O)N3CCSCC3)cc2-c2ccc(F)cc2)cc1	174
> 100	0.69	16.5	16.2	26.1	1.19	NS(=O)(=O)c1ccc(-n2nc(C(=O)N3CCOCC3)cc2-c2ccccc2)cc1	184
24.1	1.21	19.7	13.2	17.2	1.01	COc1ccc(-c2cc(C(=O)N3CCSCC3)nn2-c2ccc(S(N)(=O)=O)cc2)cc1	211
21.6	2.01	16	20.8	19.6	0.93	COc1ccc(-c2cc(C(=O)N3CCOCC3)nn2-c2ccc(S(N)(=O)=O)cc2)cc1	207
> 100	0.16	15.8	> 100	> 100	1.01	NS(=O)(=O)c1ccc(-n2nc(C(=O)NCCN3CCOCC3)cc2-c2ccc(F)cc2)cc1	112
29.8	1.11	18.8	20.2	21.5	0.79	CCOc1ccc(-c2cc(C(=O)OCCN3CCOCC3)nn2-c2ccc(S(N)(=O)=O)cc2)cc1	116
17.9	0.24	15.8	14.6	24.6	1.33	NS(=O)(=O)c1ccc(-n2nc(C(=O)N3CCOCC3)cc2-c2cccc(Cl)c2)cc1	114
51.3	0.23	18.9	30.1	25.7	2.01	NS(=O)(=O)c1ccc(-n2nc(C(=O)N3CCOCC3)cc2-c2cccc(F)c2)cc1	180
25.4	0.25	25.8	22	23	0.87	NS(=O)(=O)c1ccc(-n2nc(C(=O)OCCN3CCOCC3)cc2-c2ccc(Cl)cc2)cc1	122
16	1.28	14.6	12.1	17.7	1.21	NS(=O)(=O)c1ccc(-n2nc(C(=O)N3CCSCC3)cc2-c2ccc(Br)cc2)cc1	197
22.6	0.31	17.9	> 100	20	0.98	NS(=O)(=O)c1ccc(-n2nc(C(=O)N3CCOCC3)cc2-c2ccc(Br)cc2)cc1	160
> 100	0.71	16.3	13	19.2	0.98	COc1ccc(-c2cc(C(=O)NCCCN3CCOCC3)nn2-c2ccc(S(N)(=O)=O)cc2)cc1	200
> 100	0.35	> 100	> 100	> 100	1.79	NS(=O)(=O)c1ccc(-n2nc(C(=O)N3CCOCC3)cc2-c2ccc(Cl)cc2)cc1	> 300
27.4	0.42	18.1	21.8	20.5	0.93	NS(=O)(=O)c1ccc(-n2nc(C(=O)NCCCN3CCOCC3)cc2-c2ccccc2)cc1	156
> 100	0.93	17.9	21.4	22.8	1.24	Cc1ccc(-c2cc(C(=O)N3CCOCC3)nn2-c2ccc(S(N)(=O)=O)cc2)cc1	190
